Bioassay records deposited in PubChem BioAssay by Johns Hopkins Ion Channel Center.
hERG protect = hERG rescue from dofetilide block, primary screen, cell-based, CHO-hERG, FluxOR thallium flux, dofetilide IC70 | AID 1511, 2009 | Voltage-gated inwardly rectifying potassium channel KCNH2 (Homo sapiens), Q12809 | 310,000 compounds, 0.51% hits | activation (rescue from dofetilide block), less the hit threshold, % at 10 µM | dofetilide IC70 present;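 active = activation above the mean of controls blocked by dofetilide plus 5 SD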;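 also: thallium influx through hERG after potassium depolarization seen as dye fluorescence rise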
Kir21 block = inhibitors of mouse Kir2.1 inward-rectifier potassium channel. HEK293-Kir2.1, FluxOR thallium flux fluorescence; stronger effect = lower value. Inward rectifier potassium channel 2 (Mus musculus), P35561. 310,000 compounds, 0.85% hits. B-score at 10 µM. AID 1672, 2009;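 active = fluorescence ratio B-score at or below minus 3 SD of library scores, with starting-brightness B-score within 2 SD, cut at about -4.2 in these data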;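 also: channel flux triggered by added potassium and thallium sulfate stimulus; B-score of peak minus minimum fluorescence over baseline after thallium stimulus; more negative B-score means stronger Kir2.1 block with less thallium influx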
KCNQ1 act = potentiators or activators of KCNQ1 channel, primary screen, cell-based, thallium flux, high-throughput. CHO-K1 KCNQ1, thallium flux FluxOR fluorescence; stronger effect = higher value. Potassium voltage-gated channel subfamily KQT member 1 (Homo sapiens), P51787. B-score at 10 µM. AID 2648, 2010. 310,000 compounds, 0.35% hits;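 active = fluorescence ratio B-score, a plate-corrected score, at least three library SD, with initial intensity B-score within 5 SD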
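Medium – assay buffer, equal DMSO in all wells · Material – CHO-K1 cell line with stable KCNQ1 potassium channel expression · Signal – kinetic FluxOR thallium fluorescence, 10-s 1-Hz baseline, 110-s post-stimulus read · Compound – single concentration per compound, DMSO matched to controls · Schedule – 37 °C overnight plating, 90-min dark dye load, 20-min compound pretreatment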
KCNK3 inh = human KCNK3 channel inhibitors, primary screen, CHO cells, FluxOR thallium flux, B-score | Potassium channel subfamily K member 3 (Homo sapiens), O14649 | FluxOR fluorescence; stronger effect = lower value | B-score at 10 µM | 340,000 compounds, 0.84% hits | AID 602410, 2012;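 active = B-score under library mean minus 4 SD, starting fluorescence ratio at most library mean plus 5 SD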;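 also: more negative B-score means stronger inhibition of thallium flux through KCNK3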
Target sequence (O14649 whole entry, looked up): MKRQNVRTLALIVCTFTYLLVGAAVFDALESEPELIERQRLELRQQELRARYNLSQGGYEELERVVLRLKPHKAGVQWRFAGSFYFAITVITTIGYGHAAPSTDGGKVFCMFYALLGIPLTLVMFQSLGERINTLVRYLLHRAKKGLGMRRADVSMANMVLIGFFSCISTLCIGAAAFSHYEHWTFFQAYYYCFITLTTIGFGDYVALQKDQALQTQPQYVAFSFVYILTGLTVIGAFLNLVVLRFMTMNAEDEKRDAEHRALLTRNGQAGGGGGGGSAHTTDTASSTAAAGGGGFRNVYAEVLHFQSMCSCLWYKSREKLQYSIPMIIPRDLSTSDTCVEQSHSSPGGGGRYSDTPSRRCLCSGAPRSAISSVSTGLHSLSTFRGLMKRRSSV
KCNQ1 block = inhibitors of human KCNQ1 channel, primary screen, cell-based, thallium flux, high-throughput; 310,000 compounds, 1.3% hits; Potassium voltage-gated channel subfamily KQT member 1 (Homo sapiens), P51787; B-score at 10 µM; CHO-K1 KCNQ1, FluxOR thallium flux fluorescence; stronger effect = higher value; AID 2642, 2010;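 active = compounds whose thallium flux B-score, printed positive for inhibition, exceeds three library SD while starting fluorescence stays within three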;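 also: channel opened by potassium depolarization with thallium stimulus after 20 min compound exposure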
KCNK9 inh = KCNK9 potassium channel inhibitors, primary screen, HEK293 cells, thallium flux. Potassium channel subfamily K member 9 (Homo sapiens), Q9NPC2. FluxOR thallium flux fluorescence; stronger effect = lower value. B-score at 10 µM. 310,000 compounds, 1.2% hits. AID 488922, 2010;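 active = ratio B-score over 3 SD below the library mean, with starting fluorescence within 5 SD of its mean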;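 also: negative B-score means less thallium flux so channel inhibition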
KCNK9 block conf = KCNK9 potassium channel inhibitors, confirmation, HEK293 cells, thallium flux, duplicate. shares compounds with KCNK9 inh. FluxOR thallium flux fluorescence. inhibition, % at 10 µM. 4,900 compounds, 43% hits. AID 492992, 2010;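 active = thallium signal inhibited by more than 5 SD of the compound-free buffer control wells, on both duplicate plates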
Kir21 sel = mouse Kir2.1 channel inhibition, confirmation, selectivity assay for KCNK9 modulator project, cell-based, HEK293, thallium flux | Kir2.1 cells, FluxOR thallium flux fluorescence | AID 492993, 2010 | 4,900 compounds, 4% hits | shares compounds with KCNK9 inh | inhibition, % at 10 µM;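 active = thallium signal drop more than 5 SD beyond the mean of the no-compound control wells, seen in both duplicate plates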;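 also: signal is fluorescence rise after thallium addition divided by baseline fluorescence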
KCNK9 uninduced = thallium flux in non-induced HEK293 cells, confirmation, counter-screen for KCNK9 inhibitor project, cell-based, second counter screen, non-induced KCNK9-HEK293; FluxOR thallium flux; shares compounds with KCNK9 inh; inhibition, % at 10 µM; 4,900 compounds, 40% hits;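 active = thallium signal drop beyond 5 SD of the untreated control mean, on both duplicate plates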
Hits are given with their value; – = inactive; · = no result given. A selection: hits, their analogues and other compounds. The true share with any hit is near 3.7%.

SMILES	hERG protect	Kir21 block	KCNQ1 act	KCNK3 inh	KCNQ1 block	KCNK9 inh	KCNK9 block conf	Kir21 sel	KCNK9 uninduced
Cc1ccccc1CN1CCN(Cc2ccc3cccc(F)c3n2)CC1CCO (centres undefined)	–	–	–	–	–	–	·	·	·
CCOC(=O)C1CCCN(C(=O)c2ccc(Cl)c(S(=O)(=O)N3CCCCC3)c2)C1 (centres undefined)	–	–	–	–	–	–	–	–	–
CCOc1ccc(OCC)c(Nc2cc(C)nc3ncnn23)c1	–	–	–	–	–	–	–	–	24%
Cc1cccc(NC(=O)c2ccc(Cl)c(S(=O)(=O)N3CCCCC3)c2)n1	–	–	–	–	–	–	–	–	24.0%
CCc1ccc(OCC(=O)NNC(=O)c2cc(S(=O)(=O)N(C)C)ccc2N2CCCC2)cc1	–	–	–	–	–	–	–	–	–
COC(=O)c1sccc1NC(=S)N1CCN(c2ccc(F)cc2)CC1	–	–	–	–	–	-9.7	–	–	32%
Cc1cc(C)nc(SCCCNCc2c(F)cccc2Cl)n1	–	–	–	–	–	–	·	·	·
COc1ccc(/C=C(\C#N)c2n[nH]c(Cn3cncn3)n2)cc1	–	–	–	–	–	–	·	·	·
Cc1ccc(SCCCn2cnc3ccccc3c2=O)cc1	–	–	–	–	–	–	–	–	–
O=c1oc2ccccc2c(O)c1Cc1cc(Cl)c2cccnc2c1O	–	–	–	–	–	–	–	–	–
COc1cccc(CN2CCN(Cc3cc(OC)c(OC)cc3[N+](=O)[O-])CC2)c1	–	–	–	–	–	–	–	–	–
CCC(c1nnnn1Cc1cccs1)N1CCN(c2nc3ccccc3s2)CC1 (centres undefined)	–	–	–	–	–	-11	30%	–	–
CC(C)[C@@H](C(=O)N1CCCC1)N1C(=O)N2CCc3c([nH]c4ccccc34)[C@@]2(C)C1=O	–	–	–	–	–	–	·	·	·
COc1cc(-c2nc3cc(C)ccn3c2NC2CCCCC2)ccc1-c1ccc(C(C)=O)cc1	–	–	–	–	–	-9.3	48%	–	–
CCOC(=O)C1(CCc2ccccc2)CCN(C(=O)c2cc(C)nc(C)n2)CC1	–	–	–	–	–	–	·	·	·
COc1cc(OC)cc(C(=O)N(Cc2ccco2)c2c(N)n(Cc3ccccc3)c(=O)[nH]c2=O)c1	·	·	·	–	·	·	·	·	·
N#Cc1ccsc1NC(=O)CN(Cc1ccccc1)Cc1ccccc1	–	-4.8	–	–	6	-17	68%	–	59%
Cc1cc(C)nc(N=Nc2c(O)n(Cc3ccc(Cl)cc3)c3ccccc23)n1	–	–	–	–	–	-18	72%	–	26%
N#C/C(=C/c1ccc2c(c1)OCO2)C(=O)Nc1ccc(O)cc1	–	–	–	–	–	–	·	·	·
C/C(N)=C(/C#N)C(=O)COC(=O)c1ccccc1O	–	–	–	–	–	–	·	·	·
Cc1cc(C)c(-n2nnnc2SC(C)C)c(C)c1	–	–	–	–	–	-11	54%	–	42%
Cc1ccc2oc(C(=O)N(C)Cc3ccc(C)o3)c(C)c2c1	–	–	–	–	–	–	–	–	25%
O=C(/C=C/c1ccc(-c2ccccc2[N+](=O)[O-])o1)c1ccccc1	–	–	–	–	–	-8.5	40%	–	28%
Cc1ccc(-n2ncc3c2CCCC3NC(=O)CSc2ccccn2)cc1C (centres undefined)	–	–	–	–	–	–	–	–	–
CSc1ccccc1OCc1cc(C(=O)N2CCC(Oc3cccnc3)CC2)no1	–	–	–	–	–	–	·	·	·
SMILES	hERG protect	Kir21 block	KCNQ1 act	KCNK3 inh	KCNQ1 block	KCNK9 inh	KCNK9 block conf	Kir21 sel	KCNK9 uninduced
Cc1ccc(C)c(N2CCN(C3CCCCC3NS(=O)(=O)c3ccccc3)CC2)c1 (centres undefined)	–	–	–	-12	8	-16	52%	–	31%
COc1cccc(/C(C#N)=C/c2c(-c3ccc(Cl)cc3)nc3c(C)cccn23)c1	–	–	–	–	8	-8.9	58%	–	38%
Cc1cc(=O)n2c3c(c4c(cc13)c(CN(C)C)cc(=O)n4C)OC2	·	·	·	–	·	·	·	·	·
Cc1ccc(NC(=O)CN(C)Cc2cccs2)cc1Cl	–	–	–	–	–	-16	68%	–	32%
Cc1cc(OCc2cccc(Cl)c2)c(C)cc1CN1CCOCC1	–	–	–	–	–	-14	52%	–	32%
COc1ccc2[nH]c(C)c(CCN(Cc3cccs3)C(=S)Nc3cccc(F)c3)c2c1	–	–	–	-12	–	-14	55%	–	31%
CCCCCCCCCCSc1n[nH]c(N)n1	–	–	–	–	–	–	·	·	·
COc1ccc(S(=O)(=O)N2CC3CCCN3c3ccc(C(F)(F)F)cc32)cc1 (centres undefined)	–	–	–	–	–	-18	72%	–	44%
CCOC(=O)C1=C(C)N=C2SC(C(=O)OC)=CC(=O)N2C1c1cccc(OC)c1 (centres undefined)	–	–	–	–	–	–	·	·	·
O=C(CSc1nnc(COc2ccc(Br)cc2)o1)NC1CCCCC1	–	–	–	–	–	–	·	·	·
COc1ccc(C)cc1N(C(=O)c1ccccc1)c1nc2ccccc2s1	–	–	–	–	–	-10	42%	–	32%
O=C(CSc1nc2ccccc2o1)Nc1ccccc1N1CCCCCC1	–	–	–	–	–	-10.7	61.0%	39.5%	41.0%
CC1=CC(C)(C)N2C(=O)C3(C(C#N)=C(N)OC4=C3C(=O)CCC4)c3c(C)c(C)cc1c32 (centres undefined)	–	–	–	–	–	–	·	·	·
C#Cc1ccc([C@H]2C=C(C(=O)NCc3ccccc3)O[C@@H](OCc3ccc(CO)cc3)C2)cc1	–	–	–	–	–	–	–	–	–
O=C(CCn1c(=S)oc2ccccc21)Nc1ccc(F)cc1	–	–	–	–	–	–	·	·	·
